Reference: ChEMBL document CHEMBL4190270, “Novel 4-arylaminoquinazoline derivatives with (E)-propen-1-yl moiety as potent EGFR inhibitors with enhanced antiproliferative activities against tumor cells” (Eur J Med Chem, 2017)
Blank lines part the entries; values can stand above or below the molecule they belong to. Active and inactive are the calls of the source. The rule behind the calls is not given here.

Columns and labels:
A-431 = assay: Antiproliferative activity against human A431 cells harboring wild type EGFR after 72 hrs by MTT assay; format: functional, cell-based; settings: A-431, 72 h
In short: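 Cells grown in DMEM or 1640 with 10% FBS, penicillin/streptomycin and 2 mM L-glutamine, plated in 96 wells for 24 h at 37 °C under 5% CO2. Exposed to compound as an 8-point series, or to 0.5% DMSO, for 72 h. Then MTT (5 mg/ml) for 4 h, formazan dissolved in DMSO, absorbance read at 570 nm (630 nm reference). IC50 by nonlinear regression; mean ± SD of at least three independent experiments.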

SW480 = assay: Antiproliferative activity against human SW480 cells harboring wild type EGFR after 72 hrs by MTT assay; format: functional, cell-based; settings: SW480, 72 h
NCI-H1975 = assay: Antiproliferative activity against human NCI-H1975 cells harboring EGFR L858R/T790M mutant after 72 hrs by MTT assay; format: functional, cell-based; settings: NCI-H1975, 72 h
A549 [1] = assay: Antiproliferative activity against human A549 cells harboring wild type EGFR/K-Ras mutant after 72 hrs by MTT assay; format: functional, cell-based; settings: A549, 72 h
[2] = molecular target: T1, Epidermal growth factor receptor (Homo sapiens, UniProt P00533); assay: Inhibition of EGFR in human A549 cells assessed as reduction in EGF-induced ERK1/2 phosphorylation at T202/Y204 residues at 5 uM preincubated for 2 hrs followed by EGF stimulation for 10 mins by Western blot analysis; format: cell-based
In short: (§1)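 Cells grown in 6-well plates with 10% FBS to 90% confluence, then serum-starved 24 h. Exposed to a dose range of compound, or to 25 μM reference drug, for 2 h, then stimulated with 50 ng/mL EGF for 10 min at 37 °C. Lysed in RIPA with protease/phosphatase inhibitors. 20 µg protein run on 10% SDS-PAGE, transferred to PVDF, blocked with 5% milk, immunoblotted and detected by ECL.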

[3] = test system: Epidermal growth factor receptor (Homo sapiens), P00533 [L858R,T790M]; assay: Inhibition of EGF-induced EGFR L858R/T790M double mutant phosphorylation at Y992-residue in human NCI-H1975 cells preincubated for 2 hrs followed by EGF stimulation for 10 mins by Western blot analysis; format: cell-based; in short: as §1
A549 [4] = assay: Effect on total ERK1/2 protein expression in human A549 cells at 1 to 25 uM preincubated for 2 hrs followed by EGF stimulation for 10 mins by Western blot analysis; format: ADME, cell-based; settings: a549, 10 min; in short: as §1
[5] = test system: Epidermal growth factor receptor (Homo sapiens), P00533 [L858R,T790M]; settings: NCI-H1975, at 25 µM
[6] = test system: Epidermal growth factor receptor (Homo sapiens), P00533 [L858R,T790M]; assay: Inhibition of EGF-induced EGFR L858R/T790M double mutant phosphorylation at Tyr-residue in human NCI-H1975 cells preincubated for 2 hrs followed by EGF stimulation for 10 mins by Western blot analysis; format: cell-based; in short: as §1
[7] = molecular target: T1, Epidermal growth factor receptor; assay: Inhibition of EGF-induced EGFR phosphorylation at Y992-residue in human A549 cells at 5 uM preincubated for 2 hrs followed by EGF stimulation for 10 mins by Western blot analysis; format: cell-based; in short: as §1
[8] = molecular target: T1, Epidermal growth factor receptor; assay: Inhibition of EGF-induced EGFR phosphorylation at Tyr-residue in human A549 cells at 5 uM preincubated for 2 hrs followed by EGF stimulation for 10 mins by Western blot analysis; format: cell-based; in short: as §1
[9] = molecular target: T1, Epidermal growth factor receptor; assay: Inhibition of EGFR in human A549 cells assessed as reduction in EGF-induced STAT3 phosphorylation at 1 to 25 uM preincubated for 2 hrs followed by EGF stimulation for 10 mins by Western blot analysis; format: cell-based; in short: as §1
[10] = molecular target: T1, Epidermal growth factor receptor; assay: Inhibition of EGF-induced EGFR phosphorylation at Y1086-residue in human A549 cells at 5 uM preincubated for 2 hrs followed by EGF stimulation for 10 mins by Western blot analysis; format: cell-based; in short: as §1
[11] = molecular target: T1, Epidermal growth factor receptor; format: cell-based, HEK293
[12] = molecular target: T1, Epidermal growth factor receptor; settings: A549, at 25 µM
[13] = molecular target: T1, Epidermal growth factor receptor; settings: A549, at 25 µM; remark: listed apart in the source
A549 [14] = assay: Effect on total AKT protein expression in human A549 cells at 1 to 25 uM preincubated for 2 hrs followed by EGF stimulation for 10 mins by Western blot analysis; format: ADME, cell-based; settings: a549, 10 min; in short: as §1
[15] = molecular target: T1, Epidermal growth factor receptor; assay: Inhibition of EGFR in human A549 cells assessed as reduction in EGF-induced Akt phosphorylation at S473 residue at 5 uM preincubated for 2 hrs followed by EGF stimulation for 10 mins by Western blot analysis; format: cell-based; in short: as §1
[16] = molecular target: T1, Epidermal growth factor receptor; settings: A549, at 25 µM; remark: listed apart in the source
[17] = molecular target: T1, Epidermal growth factor receptor; settings: A549, at 25 µM; remark: listed apart in the source
[18] = test system: Epidermal growth factor receptor (Homo sapiens), P00533 [L858R,T790M]; assay: Inhibition of EGFR L858R/T790M double mutant in human NCI-H1975 cells assessed as reduction in EGF-induced Akt phosphorylation at Ser473 residue at 25 uM preincubated for 2 hrs followed by EGF stimulation for 10 mins by Western blot analysis; format: cell-based; in short: as §1
[19] = test system: Epidermal growth factor receptor (Homo sapiens), P00533 [L858R,T790M]; assay: Inhibition of EGFR L858R/T790M double mutant in human NCI-H1975 cells assessed as reduction in EGF-induced ERK1/2 phosphorylation at T202/Y204 residues at 25 uM preincubated for 2 hrs followed by EGF stimulation for 10 mins by Western blot analysis; format: cell-based; in short: as §1
[20] = molecular target: T1, Epidermal growth factor receptor; settings: A549, at 25 µM; remark: listed apart in the source
A549 [21] = assay: Effect on total EGFR protein expression in human A549 cells at 1 to 25 uM preincubated for 2 hrs followed by EGF stimulation for 10 mins by Western blot analysis; format: ADME, cell-based; settings: a549, 10 min; in short: as §1
[22] = test system: Epidermal growth factor receptor (Homo sapiens), P00533 [L858R,T790M]; assay: Inhibition of EGF-induced EGFR L858R/T790M double mutant phosphorylation at Y1068-residue in human NCI-H1975 cells preincubated for 2 hrs followed by EGF stimulation for 10 mins by Western blot analysis; format: cell-based; in short: as §1

Sequence of Epidermal growth factor receptor (Homo sapiens), P00533 [L858R,T790M] (P00533 whole entry T790M/L858R, looked up): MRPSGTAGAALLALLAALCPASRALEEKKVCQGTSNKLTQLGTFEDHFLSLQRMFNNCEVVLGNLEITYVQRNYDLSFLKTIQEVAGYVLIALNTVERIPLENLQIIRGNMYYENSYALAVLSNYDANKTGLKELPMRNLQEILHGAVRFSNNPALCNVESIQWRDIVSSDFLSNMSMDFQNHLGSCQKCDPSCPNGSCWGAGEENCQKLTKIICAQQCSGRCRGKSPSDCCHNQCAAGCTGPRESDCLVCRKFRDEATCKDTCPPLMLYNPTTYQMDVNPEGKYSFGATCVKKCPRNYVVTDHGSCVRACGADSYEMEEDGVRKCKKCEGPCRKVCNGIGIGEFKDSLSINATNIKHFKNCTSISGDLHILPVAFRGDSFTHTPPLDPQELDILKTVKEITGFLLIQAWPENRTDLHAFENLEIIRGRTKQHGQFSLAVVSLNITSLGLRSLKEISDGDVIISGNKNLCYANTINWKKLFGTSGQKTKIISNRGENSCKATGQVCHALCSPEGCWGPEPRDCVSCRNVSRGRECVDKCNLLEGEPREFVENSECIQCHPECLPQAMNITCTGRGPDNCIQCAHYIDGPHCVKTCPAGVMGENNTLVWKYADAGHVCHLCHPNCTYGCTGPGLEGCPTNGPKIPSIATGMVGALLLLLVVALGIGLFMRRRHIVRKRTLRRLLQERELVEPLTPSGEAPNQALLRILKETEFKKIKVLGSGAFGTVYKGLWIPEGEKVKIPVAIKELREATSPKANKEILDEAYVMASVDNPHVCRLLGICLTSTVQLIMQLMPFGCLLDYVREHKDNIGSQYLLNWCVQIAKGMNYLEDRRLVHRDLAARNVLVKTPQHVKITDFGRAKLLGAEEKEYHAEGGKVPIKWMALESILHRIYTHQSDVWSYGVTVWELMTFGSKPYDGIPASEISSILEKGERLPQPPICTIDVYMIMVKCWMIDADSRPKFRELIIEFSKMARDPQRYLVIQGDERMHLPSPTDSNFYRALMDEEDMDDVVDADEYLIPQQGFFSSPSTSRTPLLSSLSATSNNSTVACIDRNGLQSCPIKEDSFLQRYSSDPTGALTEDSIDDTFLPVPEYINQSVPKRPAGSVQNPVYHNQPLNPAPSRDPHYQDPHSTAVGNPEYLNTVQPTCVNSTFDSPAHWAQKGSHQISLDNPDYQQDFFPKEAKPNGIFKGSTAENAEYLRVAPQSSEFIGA
T1 sequence (P00533 whole entry): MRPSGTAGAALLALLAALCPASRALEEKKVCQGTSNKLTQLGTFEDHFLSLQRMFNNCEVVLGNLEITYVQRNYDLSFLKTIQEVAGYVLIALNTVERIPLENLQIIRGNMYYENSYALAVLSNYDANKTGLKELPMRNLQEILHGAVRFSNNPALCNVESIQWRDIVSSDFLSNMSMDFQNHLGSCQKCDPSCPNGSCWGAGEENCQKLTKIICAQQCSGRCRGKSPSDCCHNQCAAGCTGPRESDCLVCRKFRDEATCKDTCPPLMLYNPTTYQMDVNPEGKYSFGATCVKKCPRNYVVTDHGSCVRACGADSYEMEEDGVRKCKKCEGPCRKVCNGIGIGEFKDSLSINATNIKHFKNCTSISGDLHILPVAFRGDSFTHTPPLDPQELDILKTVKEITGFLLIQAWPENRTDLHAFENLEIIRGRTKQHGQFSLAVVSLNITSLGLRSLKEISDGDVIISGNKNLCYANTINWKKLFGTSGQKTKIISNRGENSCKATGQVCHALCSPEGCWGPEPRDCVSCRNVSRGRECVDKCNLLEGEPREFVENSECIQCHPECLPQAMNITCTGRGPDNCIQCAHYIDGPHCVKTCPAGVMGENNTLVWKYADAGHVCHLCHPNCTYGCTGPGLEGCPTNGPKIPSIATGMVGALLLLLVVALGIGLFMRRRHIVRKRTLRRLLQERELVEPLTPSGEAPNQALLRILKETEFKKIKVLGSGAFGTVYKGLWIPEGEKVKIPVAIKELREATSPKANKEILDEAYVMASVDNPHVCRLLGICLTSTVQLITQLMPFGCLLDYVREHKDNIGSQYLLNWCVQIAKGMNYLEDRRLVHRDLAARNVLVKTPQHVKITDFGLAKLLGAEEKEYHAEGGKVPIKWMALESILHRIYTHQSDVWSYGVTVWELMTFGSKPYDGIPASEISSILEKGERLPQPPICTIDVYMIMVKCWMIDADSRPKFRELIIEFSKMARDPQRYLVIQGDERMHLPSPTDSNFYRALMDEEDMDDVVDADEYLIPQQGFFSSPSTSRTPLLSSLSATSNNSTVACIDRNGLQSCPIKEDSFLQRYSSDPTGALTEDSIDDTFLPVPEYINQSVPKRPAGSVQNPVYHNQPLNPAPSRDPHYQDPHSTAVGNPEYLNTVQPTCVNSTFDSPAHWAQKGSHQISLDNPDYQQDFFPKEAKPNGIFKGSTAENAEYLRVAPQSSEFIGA

IC50 (A-431): 12 µM
IC50 (SW480): 10.4 µM
IC50 (NCI-H1975): 23.9 µM
IC50 (A549 [1]): 17.4 µM
Structure (SMILES): C/C=C/c1ccc(Nc2ncnc3ccc(OCCCN4CCOCC4)cc23)cc1

IC50 (A-431): 28.1 µM
IC50 (SW480): 37 µM
IC50 (NCI-H1975): 44.1 µM
IC50 (A549 [1]): 36.5 µM
Structure (SMILES): C/C=C/c1ccc(Nc2ncnc3cc(OCc4ccccc4)c(OCc4ccccc4)cc23)cc1

IC50 (A-431): 57.7 µM
IC50 (SW480): 62.6 µM
IC50 (NCI-H1975): > 100 µM
IC50 (A549 [1]): 85.3 µM
Structure (SMILES): C/C=C/c1ccc(Nc2ncnc3ccc(OCCN4CCOCC4)cc23)cc1

IC50 (A-431): 37.6 µM
IC50 (SW480): 56.3 µM
IC50 (NCI-H1975): > 100 µM
IC50 (A549 [1]): 84.5 µM
Structure (SMILES): C/C=C/c1ccc(Nc2ncnc3ccc(-c4ccc(CNCCS(C)(=O)=O)o4)cc23)cc1

IC50 (NCI-H1975): 9.08 µM
Structure (SMILES): CS(=O)(=O)CCNCc1ccc(-c2ccc3ncnc(Nc4ccc(OCc5cccc(F)c5)c(Cl)c4)c3c2)o1 [LAPATINIB]

Further lines, the molecule ahead of its results:

Structure (SMILES): C/C=C/c1ccc(Nc2ncnc3cc(OCCOC)c(OCCOC)cc23)cc1
IC50 (A-431): 23.9 µM
IC50 (SW480): 43.6 µM
IC50 (NCI-H1975): 27.7 µM
IC50 (A549 [1]): 24.7 µM

Structure (SMILES): C/C=C/c1ccc(Nc2ncnc3cc(OCCCN4CCOCC4)c(OCCCN4CCOCC4)cc23)cc1
inhibition [2]: Active
inhibition [3]: Dose-dependent effect
Activity (A549 [4]): Non-Toxic
inhibition [5]: Active
inhibition [6]: Dose-dependent effect
inhibition [7]: Active
inhibition [8]: Active
inhibition [9]: inactive
inhibition [10]: Active
IC50 [11]: 0.0207 µM
inhibition [12]: Active
inhibition [13]: Active
Activity (A549 [14]): Non-Toxic
inhibition [15]: Active
inhibition [16]: Active
inhibition [17]: Active
inhibition [18]: Active
inhibition [19]: Active
inhibition [20]: Active
Activity (A549 [21]): Non-Toxic
inhibition [22]: Dose-dependent effect

Structure (SMILES): C/C=C/c1ccc(Nc2ncnc3cc(OCCCN4CCOCC4)c(OC)cc23)cc1
IC50 (A-431): 6.34 µM
IC50 (SW480): 11.6 µM
IC50 (NCI-H1975): 10.8 µM
IC50 (A549 [1]): 10.3 µM

Structure (SMILES): C/C=C/c1ccc(Nc2ncnc3cc(OCCN4CCOCC4)c(OC)cc23)cc1
IC50 (A-431): 22.4 µM
IC50 (SW480): 27.6 µM
IC50 (NCI-H1975): > 100 µM
IC50 (A549 [1]): 37.5 µM

Structure (SMILES): C/C=C/c1ccc(Nc2ncnc3cc(OC)c(OCCN4CCOCC4)cc23)cc1
IC50 (A-431): 47.1 µM
IC50 (SW480): 28.2 µM
IC50 (NCI-H1975): > 100 µM
IC50 (A549 [1]): 26.5 µM

Structure (SMILES): C/C=C/c1ccc(Nc2ncnc3cc(OC)c(OCCCN4CCOCC4)cc23)cc1
IC50 (A-431): 13.9 µM
IC50 (SW480): 14.7 µM
IC50 (NCI-H1975): 38.9 µM
IC50 (A549 [1]): 10.3 µM

Structure (SMILES): C/C=C/c1ccc(Nc2ncnc3cc4c(cc23)OCCO4)cc1
IC50 (A-431): > 100 µM
IC50 (SW480): 34 µM
IC50 (NCI-H1975): > 100 µM
IC50 (A549 [1]): 38.2 µM
